# Source: PMC4445693 (Clinical Pharmacology : Advances and Applications, 2015)
# Read-outs that look alike come from different tables or passages of the source.
# How the values were obtained:
# [1] = cited from earlier work; for AUC24 h in plasma: rat
# [2] = cited from earlier work
# [3] = human plasma; cited from earlier work
# [4] = Single-dose plasma and skin-tissue pharmacokinetics of daptomycin in rats; format: in vivo, rat
# Outline: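 Rats (10 weeks), scalp depilated, sevoflurane-anaesthetised; test compound 10 mg/mL in saline s.c. Blood and 10×15 mm scalp skin sampled 1, 3, 5, 8, 12 h (3/time point); skin homogenised in 9 vol 1% phosphate buffer pH 6.0, extracted 4°C 18 h. Acetonitrile precipitation, mefenamic acid internal standard; C8 HPLC, UV 214 nm. Cmax/Tmax observed; AUC, MRT by trapezoidal rule; mean ± SD.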
# [5] = male, Wistar, rat, plasma, sc, 50 mg/kg, SD
smiles,measurement,setting,value
CCCCCCCCCC(=O)N[C@@H](Cc1c[nH]c2ccccc12)C(=O)N[C@H](CC(N)=O)C(=O)N[C@@H](CC(=O)O)C(=O)N[C@@H]1C(=O)NCC(=O)N[C@@H](CCCN)C(=O)N[C@@H](CC(=O)O)C(=O)N[C@H](C)C(=O)N[C@@H](CC(=O)O)C(=O)NCC(=O)N[C@H](CO)C(=O)N[C@@H]([C@H](C)CC(=O)O)C(=O)N[C@@H](CC(=O)c2ccccc2N)C(=O)O[C@@H]1C [daptomycin],t½,"[1]; rat plasma, previous studies",1.6 to 2.9 h
same,AUC24 h in plasma,[1]; intraperitoneal dose of 30 mg/kg/day,558 µg·h/mL
same,AUC24 h in plasma,[1]; subcutaneous dose of 40 mg/kg/day,605 µg·h/mL
same,Protein binding in rat serum,[2],89.3%
same,Plasma protein binding in humans,[3],92%
same,Tmax skin tissue,"[4]; male Wistar rats, single subcutaneous 50 mg/kg, skin tissue",3.0 h
same,Tmax,"[4]; male, Wistar, rat, plasma, sc, 50 mg/kg",3 h
same,AUC(0-inf),[4]; [5],812 ± 31.9 µg·h/mL
same,Cmax,[4]; [5],176 ± 6.3 µg/mL
same,MRT,[4]; [5],2.28 ± 0.33 h
same,half-life,[4]; [5],1.58 ± 0.23 h
